For data set [1], the target named is Amyloid-beta precursor protein (Homo sapiens) (UniProt P05067). The experiment in a line: Inhibition of amyloid beta (1 to 42) (unknown origin) self-induced aggregation at 50 uM by Thioflavin T based fluorometric assay relative to control. A digest of the protocol:
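Thioflavin T fluorometric assay of Aβ1-42 self-aggregation, with inhibitor and Aβ42 both at 50 (equimolar). Samples dissolved in DMSO. Result given as % inhibition, mean of two independent experiments each run in triplicate.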

Data set [2] has as its system THP-1. The experiment in a line: Antiinflammatory activity in LPS-induced human THP-1 cells assessed as reduction in nitric oxide release at 10 uM peincubated for 1 hr followed by LPS stimulation and measured after 24 hrs by ELISA. It counts as functional, cell-based. The note with it: time 25.0 hrs. A digest of the protocol:
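THP-1 cells plated overnight at 4×10⁴ cells/well, given test compound 1 h before 100 ng/ml LPS (E. coli O111:B4), then incubated 24 h. Cell-free supernatants stored at −20 °C, then NO measured by ELISA kit (sensitivity 1,12 […]) from a standard curve. Untreated cells as negative control, LPS-only as positive control. At least triplicate.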

Data set [3] in a line: Induction of apoptosis in mouse 3T3 cells assessed as early apoptotic cells at 10 uM measured after 24 hrs by Annexin V-FITC/propidium iodide staining based flow cytometry (Rvb <= 0.97%). It counts as cell-based. Particulars: 3t3, 24 h. A digest of the protocol:
(§1)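 3T3 fibroblasts exposed to compound for 24 h, with untreated cells as negative control. Cells trypsinized, PBS-washed, stained with Annexin V-FITC and PI by kit protocol, then analysed by flow cytometry. Populations: live (Annexin−/PI−), early apoptotic (Annexin+/PI−), late apoptotic (Annexin+/PI+) and dead (Annexin−/PI+). Percentages given as mean ± SD.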
On the technique in general: A flow cytometer gives signals particle by particle.

A short description of data set [4]: Antioxidant activity assessed as trolox equivalent of AAPH radical scavenging activity at 10 uM measured every min for 90 mins by ORAC-FL assay. It counts as functional. A digest of the protocol: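 ORAC-FL in 75 mM phosphate buffer pH 7.4. Sample and fluorescein (150 nM final) preincubated 15 min at 37 °C, then AAPH (12 mM final) added. Fluorescence (ex 485/em 535 nm) read each minute for 90 min. Net AUC after blank subtraction, converted to Trolox equivalents from a Trolox curve (0.5–8, final; Trolox = 1). Duplicate wells, three independent assays.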

Data set [5] is described as follows: Induction of apoptosis in mouse 3T3 cells assessed as late apoptotic cells at 10 uM measured after 24 hrs by Annexin V-FITC/propidium iodide staining based flow cytometry (reference value: 0.1 to 0.13%). It counts as cell-based. The note with it: 3t3, 24 h. A digest of the protocol: as §1
Data set [6] can be described thus: Induction of apoptosis in mouse 3T3 cells assessed as viable cells at 10 uM measured after 24 hrs by Annexin V-FITC/propidium iodide staining based flow cytometry (reference value: 98.83 to 99%). Particulars: read-out: Activity. It counts as cell-based. A digest of the protocol:
as §1

Data set [7] deals with Cholinesterase (Equus caballus) (UniProt P81908). The experiment in a line: Inhibition of equine serum BChE at 100 uM using butyrylthiocholine iodide as substrate preincubated for 10 mins followed by substrate addition and measured for 10 mins by Ellman's method relative to control. The note with it: time 20.0 min. A digest of the protocol:
(§2)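 Ellman single-concentration screen in 50 mM Tris-HCl pH 8.0 with DTNB (6.8 mM stock) and 1% DMSO. Enzyme solution 0.4 U/mL AChE or 0.8 U/mL BChE. Compound and enzyme preincubated 10 min at 25 °C, then ATI (10 mM stock) or BTI (30 mM stock) added. A412 followed for 10 min, blank-subtracted, % inhibition versus no-compound control. Triplicate.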
Background: In Ellman's method for cholinesterases, released thiocholine reacts with DTNB.

In data set [8] the target is Acetylcholinesterase (Homo sapiens, UniProt P22303). Kind of data set: Inhibition of recombinant human AChE expressed in HEK293 cells using acetylthiocholine iodide as substrate preincubated for 10 mins followed by substrate addition and measured for 10 mins by Ellman's method.
Sequence of Acetylcholinesterase (Homo sapiens, UniProt P22303) (P22303 whole entry): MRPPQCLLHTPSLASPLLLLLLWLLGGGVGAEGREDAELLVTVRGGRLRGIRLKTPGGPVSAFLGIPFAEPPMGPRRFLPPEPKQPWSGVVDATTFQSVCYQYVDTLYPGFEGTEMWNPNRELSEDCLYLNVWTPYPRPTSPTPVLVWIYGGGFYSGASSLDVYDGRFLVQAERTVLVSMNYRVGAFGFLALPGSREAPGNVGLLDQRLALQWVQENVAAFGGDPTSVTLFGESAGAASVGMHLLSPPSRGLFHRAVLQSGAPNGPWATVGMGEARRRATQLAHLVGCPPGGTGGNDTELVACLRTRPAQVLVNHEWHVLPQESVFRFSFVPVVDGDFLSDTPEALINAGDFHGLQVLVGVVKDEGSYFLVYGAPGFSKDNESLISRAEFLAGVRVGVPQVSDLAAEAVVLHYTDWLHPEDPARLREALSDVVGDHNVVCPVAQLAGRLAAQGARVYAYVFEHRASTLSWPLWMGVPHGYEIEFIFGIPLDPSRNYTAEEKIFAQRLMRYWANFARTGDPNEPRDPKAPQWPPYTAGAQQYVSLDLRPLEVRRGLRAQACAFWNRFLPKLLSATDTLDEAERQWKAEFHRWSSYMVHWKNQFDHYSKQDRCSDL
The nature of data set [9]: Cytotoxicity against mouse 3T3 cells assessed as cell viability at 1 uM measured after 24 hrs by MTT assay relative to control. It counts as cell-based. Particulars: read-out: Activity. A digest of the protocol: (§3)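 3T3 fibroblasts (ATCC CCL92) grown as adherent monolayers in DMEM with 10% inactivated FBS, 2 mM L-glutamine and penicillin/streptomycin at 37 °C, 5% CO2. Cells exposed to compounds for 24 h. MTT added for 4 h, formazan dissolved in SDS for 24 h, OD read at 570 nm. Viability given as % of untreated OD; at least triplicate, mean ± SD.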
A general note: Tetrazolium dyes change colour on reduction, which living cells bring about.

A short description of data set [10]: Cytotoxicity against mouse 3T3 cells assessed as cell viability at 10 uM measured after 24 hrs by MTT assay relative to control. It is filed as cell-based. Particulars: read-out: Activity. A digest of the protocol:
as §3

For data set [11], the target named is Acetylcholinesterase (Electrophorus electricus, UniProt O42275). Kind of data set: Inhibition of electric eel AChE using acetylthiocholine iodide as substrate preincubated for 10 mins followed by substrate addition and measured for 10 mins by Ellman's method.
Sequence of Acetylcholinesterase (Electrophorus electricus, UniProt O42275) (O42275 whole entry): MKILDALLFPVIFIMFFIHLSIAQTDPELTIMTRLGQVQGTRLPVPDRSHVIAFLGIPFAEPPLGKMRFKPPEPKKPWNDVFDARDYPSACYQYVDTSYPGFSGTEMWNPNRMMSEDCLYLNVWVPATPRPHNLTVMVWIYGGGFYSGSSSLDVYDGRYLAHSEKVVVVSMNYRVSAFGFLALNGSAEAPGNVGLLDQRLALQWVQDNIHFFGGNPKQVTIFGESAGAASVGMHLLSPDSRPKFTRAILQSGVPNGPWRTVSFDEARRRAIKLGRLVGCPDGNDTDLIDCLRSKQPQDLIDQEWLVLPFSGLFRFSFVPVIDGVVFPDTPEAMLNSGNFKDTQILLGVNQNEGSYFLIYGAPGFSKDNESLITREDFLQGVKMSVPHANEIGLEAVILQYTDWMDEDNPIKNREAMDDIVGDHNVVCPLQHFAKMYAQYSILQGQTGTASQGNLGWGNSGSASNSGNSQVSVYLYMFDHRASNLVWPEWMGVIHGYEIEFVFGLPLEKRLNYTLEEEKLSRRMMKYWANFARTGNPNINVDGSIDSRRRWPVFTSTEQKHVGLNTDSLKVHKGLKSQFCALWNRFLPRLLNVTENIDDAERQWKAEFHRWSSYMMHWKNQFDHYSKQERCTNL
In data set [12] the test system is THP-1. Kind of data set: Antiinflammatory activity in LPS-induced human THP-1 cells assessed as reduction in IL1beta release at 10 uM peincubated for 1 hr followed by LPS stimulation and measured after 24 hrs by EIA. It counts as functional, cell-based. The note with it: time 25.0 hrs. A digest of the protocol:
(§4)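 THP-1 cells grown in RPMI 1640 with 10% FCS, penicillin and streptomycin at 37 °C, 5% CO2, then plated overnight at 4×10⁴ cells/well. Test compound added 1 h before 100 ng/ml E. coli O111:B4 LPS; 24 h incubation. Untreated and LPS-only controls. […]; cytokine read by EIA at 450 nm against a standard curve. At least triplicate.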

Data set [13] in a line: Induction of apoptosis in mouse 3T3 cells assessed as necrotic cells at 10 uM measured after 24 hrs by Annexin V-FITC/propidium iodide staining based flow cytometry (reference value: 0%). It is filed as cell-based. Particulars: 3t3, 24 h. A digest of the protocol:
as §1

Data set [14] concerns THP-1. The experiment in a line: Antiinflammatory activity in LPS-induced human THP-1 cells assessed as reduction in IL6 release at 10 uM peincubated for 1 hr followed by LPS stimulation and measured after 24 hrs by EIA. It counts as functional, cell-based. The note with it: time 25.0 hrs. A digest of the protocol: as §4
In data set [15] the target is Acetylcholinesterase (Electrophorus electricus) (UniProt O42275). The experiment in a line: Inhibition of electric eel AChE at 100 uM using acetylthiocholine iodide as substrate preincubated for 10 mins followed by substrate addition and measured for 10 mins by Ellman's method relative to control. The note with it: time 20.0 min. A digest of the protocol: as §2
Sequence of Acetylcholinesterase (Electrophorus electricus) (O42275 24-633 limits assumed): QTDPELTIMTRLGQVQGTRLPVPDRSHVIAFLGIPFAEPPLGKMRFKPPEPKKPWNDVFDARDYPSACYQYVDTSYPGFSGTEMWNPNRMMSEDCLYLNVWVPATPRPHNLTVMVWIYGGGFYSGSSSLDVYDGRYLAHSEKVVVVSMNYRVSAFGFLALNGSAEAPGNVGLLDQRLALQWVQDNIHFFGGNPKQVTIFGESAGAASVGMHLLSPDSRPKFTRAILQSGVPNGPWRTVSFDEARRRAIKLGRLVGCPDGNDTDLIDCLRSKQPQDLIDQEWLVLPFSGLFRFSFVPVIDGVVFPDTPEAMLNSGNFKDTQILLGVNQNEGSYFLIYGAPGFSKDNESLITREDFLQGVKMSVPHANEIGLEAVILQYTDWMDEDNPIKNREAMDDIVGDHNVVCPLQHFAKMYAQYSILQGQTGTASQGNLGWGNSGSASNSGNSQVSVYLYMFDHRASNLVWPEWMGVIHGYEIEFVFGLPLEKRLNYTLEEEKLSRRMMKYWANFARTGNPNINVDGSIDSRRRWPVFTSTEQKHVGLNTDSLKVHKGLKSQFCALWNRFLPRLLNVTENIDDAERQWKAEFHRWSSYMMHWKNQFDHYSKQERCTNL
Data set [16] concerns THP-1. The experiment in a line: Antiinflammatory activity in LPS-induced human THP-1 cells assessed as reduction in TNFalpha release at 10 uM peincubated for 1 hr followed by LPS stimulation and measured after 24 hrs by EIA. The note with it: time 25.0 hrs. It is filed as functional, cell-based. A digest of the protocol:
as §4

Data set [17] is described as follows: Cytotoxicity against mouse 3T3 cells assessed as cell viability at 0.1 uM measured after 24 hrs by MTT assay relative to control. It is filed as cell-based. The note with it: read-out: Activity. A digest of the protocol: as §3
The target of data set [18] is Cholinesterase (Equus caballus, UniProt P81908). Kind of data set: Inhibition of equine serum BChE using butyrylthiocholine iodide as substrate preincubated for 10 mins followed by substrate addition and measured for 10 mins by Ellman's method. A digest of the protocol: (§5)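 BChE (0.8 U/mL solution) preincubated with inhibitor 10 min at 25 °C in Tris-HCl pH 8.0 with DTNB and 1% DMSO, then BTI (30 mM stock) added. A412 read over 10 min, blank-corrected. IC50 from log[inhibitor] versus % inhibition. Triplicate, mean ± SD.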
Sequence of Cholinesterase (Equus caballus, UniProt P81908) (P81908 whole entry): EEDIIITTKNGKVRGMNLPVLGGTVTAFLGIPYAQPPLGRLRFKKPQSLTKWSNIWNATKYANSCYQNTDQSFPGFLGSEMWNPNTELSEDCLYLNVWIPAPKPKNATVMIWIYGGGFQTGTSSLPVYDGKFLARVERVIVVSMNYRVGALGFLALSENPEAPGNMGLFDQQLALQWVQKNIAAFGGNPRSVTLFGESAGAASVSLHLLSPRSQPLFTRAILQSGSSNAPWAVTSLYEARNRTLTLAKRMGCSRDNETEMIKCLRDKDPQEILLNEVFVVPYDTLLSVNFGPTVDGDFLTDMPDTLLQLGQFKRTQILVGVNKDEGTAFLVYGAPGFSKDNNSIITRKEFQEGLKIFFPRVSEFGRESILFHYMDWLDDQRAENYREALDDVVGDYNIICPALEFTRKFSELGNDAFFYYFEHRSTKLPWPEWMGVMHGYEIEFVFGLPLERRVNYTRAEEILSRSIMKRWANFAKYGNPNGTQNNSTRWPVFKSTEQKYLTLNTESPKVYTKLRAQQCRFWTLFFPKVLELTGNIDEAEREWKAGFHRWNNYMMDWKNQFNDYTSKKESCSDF

The species entered for data set [19] is Homo sapiens. The experiment in a line: Reversible inhibition of recombinant human BChE assessed as residual activity at IC50 using butyrylthiocholine iodide as substrate preincubated for 30 mins followed by 100-fold dilution in presence of substrate and measured after 15 mins by Ellman's method relative to control. The note with it: time 45.0 min.
For data set [20], the species on record is Homo sapiens. Kind of data set: Reversible inhibition of recombinant human BChE assessed as residual activity at 0.1 times IC50 using butyrylthiocholine iodide as substrate preincubated for 30 mins followed by 100-fold dilution in presence of substrate and measured after 15 mins by Ellman's method relative to control. Particulars: time 45.0 min.
Data set [21] addresses Cholinesterase (Homo sapiens, UniProt P06276). The experiment in a line: Inhibition of recombinant human BChE using butyrylthiocholine iodide as substrate preincubated for 10 mins followed by substrate addition and measured for 10 mins by Ellman's method. A digest of the protocol:
as §5

Molecules are shown by their SMILES. Activity calls are given as the source filed them. The calls are words filed in the database; no cut-off is given here.

Sequence of Cholinesterase (Equus caballus) (P81908 whole entry): as above
Sequence of Amyloid-beta precursor protein (Homo sapiens) (P05067 whole entry): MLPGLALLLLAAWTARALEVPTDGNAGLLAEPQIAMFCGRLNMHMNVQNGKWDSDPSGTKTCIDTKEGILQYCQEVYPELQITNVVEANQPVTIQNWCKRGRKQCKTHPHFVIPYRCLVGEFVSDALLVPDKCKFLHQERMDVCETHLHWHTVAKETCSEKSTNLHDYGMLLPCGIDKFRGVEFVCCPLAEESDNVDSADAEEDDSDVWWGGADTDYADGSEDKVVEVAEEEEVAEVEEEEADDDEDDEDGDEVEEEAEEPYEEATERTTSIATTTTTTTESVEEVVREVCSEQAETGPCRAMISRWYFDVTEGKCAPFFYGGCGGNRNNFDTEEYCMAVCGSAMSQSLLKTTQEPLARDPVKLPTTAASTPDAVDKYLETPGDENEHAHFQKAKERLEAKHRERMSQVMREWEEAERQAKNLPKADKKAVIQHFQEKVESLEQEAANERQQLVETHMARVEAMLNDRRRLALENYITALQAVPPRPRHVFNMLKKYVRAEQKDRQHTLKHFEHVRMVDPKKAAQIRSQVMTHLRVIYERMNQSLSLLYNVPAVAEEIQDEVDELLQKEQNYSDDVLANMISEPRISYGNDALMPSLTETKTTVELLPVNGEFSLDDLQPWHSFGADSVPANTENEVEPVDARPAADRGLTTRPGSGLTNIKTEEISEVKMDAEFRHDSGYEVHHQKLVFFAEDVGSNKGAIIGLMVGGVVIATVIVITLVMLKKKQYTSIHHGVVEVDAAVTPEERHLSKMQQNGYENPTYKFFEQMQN
Sequence of Cholinesterase (Homo sapiens, UniProt P06276) (P06276 whole entry): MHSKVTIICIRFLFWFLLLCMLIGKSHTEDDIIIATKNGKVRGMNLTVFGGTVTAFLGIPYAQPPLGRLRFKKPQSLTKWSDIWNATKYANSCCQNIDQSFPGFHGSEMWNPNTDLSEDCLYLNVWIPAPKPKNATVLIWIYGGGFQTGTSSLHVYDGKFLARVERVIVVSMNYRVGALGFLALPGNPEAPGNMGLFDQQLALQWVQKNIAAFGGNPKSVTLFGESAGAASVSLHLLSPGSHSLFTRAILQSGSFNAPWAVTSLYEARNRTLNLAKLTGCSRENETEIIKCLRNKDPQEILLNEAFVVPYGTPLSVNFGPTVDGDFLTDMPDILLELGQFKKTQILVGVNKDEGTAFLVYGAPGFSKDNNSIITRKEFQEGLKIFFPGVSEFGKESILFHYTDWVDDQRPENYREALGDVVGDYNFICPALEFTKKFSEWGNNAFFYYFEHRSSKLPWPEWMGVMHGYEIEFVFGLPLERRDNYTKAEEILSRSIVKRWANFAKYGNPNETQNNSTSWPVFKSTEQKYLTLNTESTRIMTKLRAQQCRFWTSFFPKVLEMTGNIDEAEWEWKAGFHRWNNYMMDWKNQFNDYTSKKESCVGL

The term inhibition denotes the relative decrease from the control value, in per cent. The IC50 is the concentration at which inhibition is half-maximal. `Cn1c(=O)sc2cc(C(=O)CCN3CCN(Cc4ccccc4)CC3)ccc21`: the inhibition is 57.5% in [1], less than 10% in data set [7] and 99% in [15]. Also, the outcome in [2], in data set [12], in data set [14] and in [16] was Active. The Activity was 1.03% in data set [3], 3.7 equiv in data set [4], 0.1% in data set [5] and 0.4% in data set [13]. In addition, the viability at 24 h, 10 µM was 98.3% in data set [6] and 92.6% in [10]. In addition, the figures for the IC50 in data set [8] and in data set [11] were 0.46 µM and 0.34 µM, respectively. For the same compound, the viability at 24 h, 1 µM in [9] worked out at 99.3%. In addition, the viability at 24 h, 0.1 µM in data set [17] is 102%.

On to `Cn1c(=O)sc2cc(NC(=O)CCCN3CCC(c4ccccc4)CC3)ccc21`, for which the result in data set [2], in [12], in [14] and in data set [16] was Active. Moreover, the Activity in data set [4] stood at 2.93 equiv. Moreover, the inhibition was 90% in data set [7] and 32% in data set [15]. In addition, half-maximal inhibition in data set [18] (IC50) was put at 9.65 µM.

In the case of `Cn1c(=O)sc2cc(NC(=O)CCN3CCN(Cc4ccc(F)cc4)CC3)ccc21`, in data set [4], the Activity amounted to 4.1 equiv. In addition, the inhibition came to 52% in data set [7] and 74% in data set [15]. The IC50 in [11] stood at 7.09 µM; in data set [18] it was 37.6 µM.

As for `Cn1c(=O)sc2cc(NC(=O)CCN3CCC(c4ccccc4)CC3)ccc21`, in data set [4], the Activity was found to be 4.31 equiv. The results for the inhibition in data set [7] and in data set [15] were 81% and 60%, respectively. In addition, the IC50 in data set [11] amounted to 60.3 µM; in [18] it was 11.1 µM.

`O=S1(=O)OC(c2ccc(O)cc2)(c2ccc(O)cc2)c2ccccc21` showed an inhibition in data set [1] of 32.2%.

`CN(CCC(=O)Nc1ccc2c(c1)sc(=O)n2C)Cc1ccccc1`: the Activity in [4] turned out to be 3.9 equiv. Moreover, the inhibition in data set [7] stood at 70%; in data set [15], 63%. For the same compound, the values for the concentration for half-maximal inhibition (IC50) in [11] and in [18] were 49.5 µM and 42 µM, respectively.

Regarding `COc1cc2c(cc1OC)C(=O)C(CC1CCN(Cc3ccccc3)CC1)C2` (stereo unspecified), the result in [2], in [12], in data set [14] and in [16] was Active. Besides, the Activity turned out to be 90.2% in data set [19] and 95.4% in data set [20].

Take `Cn1c(=O)sc2cc(NC(=O)CCCCN3CCC(c4ccccc4)CC3)ccc21`: the inhibition is 55.6% in data set [1], 96% in data set [7] and 30% in data set [15]. Besides, the outcome in data set [2], in data set [12], in [14] and in [16] was Active. In addition, the Activity in data set [19] was 81.5%; in data set [3] it was 1.73%; in data set [4], 2.61 equiv; in data set [5], 0.33%; in data set [13], “<= 0.23%”; in data set [20] it was 98.4%. In addition, the viability at 24 h, 10 µM came to 93.8% in data set [6] and 93.6% in data set [10]. The results for the half-inhibitory concentration (IC50) in [21] and in data set [18] were 2.56 µM and 2.98 µM, respectively. The viability at 24 h, 1 µM in data set [9] is 97.1%. The viability at 24 h, 0.1 µM in [17] was determined as 98.9%.

For the origin of these results see ChEMBL document CHEMBL4706649, “Design, synthesis and biological evaluation of new benzoxazolone/benzothiazolone derivatives as multi-target agents against Alzheimer's disease” (Eur J Med Chem, 2021).
